Data from ChEMBL document CHEMBL4811274, “Epo-C12 inhibits peroxiredoxin 1 peroxidase activity” (Bioorg Med Chem, 2021).
The source made the active and inactive calls. No cut-off for these calls is given here.

How the values were obtained:
[1] = biological target: Peroxiredoxin-1 (Homo sapiens) (UniProt Q06830); assay: Binding affinity to recombinant wild type Prx1 (unknown origin) expressed in human HEK293T cells at 1 uM incubated for 20 hrs by Western blot analysis
BALL-1 [2] = assay: Cytotoxicity against human BALL-1 cells assessed as reduction in cell viability incubated for 24 hrs by WST-8 assay; assay type: functional, cell-based; conditions: BALL-1, 24 h
Outline: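 BALL-1 cells (RPMI 1640, 10% FBS, 37 °C, 5% CO2) seeded at 10,000 cells/well, exposed to a concentration range for 24 h, 0.1% DMSO. WST-8 reagent added, 2 h at 37 °C, absorbance 450 nm. Growth inhibition taken as sample/control absorbance ratio; IC50 reported as mean ± SD.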

BALL-1 [3] = assay: Induction of apoptosis in human BALL-1 cells at 5 uM pretreated with DTT for 1.5 hrs followed by compound addition and measured after 24 hrs by annexin-V-FITC and PI staining based flow cytometry analysis; assay type: functional, cell-based
Outline: (§1)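 BALL-1 cells (2×10⁵) pretreated 1.5 h at 37 °C with DMSO, 250 μM DTT, 1.5 mM GSH or 250 μM NAC, then ±5 μM compound for 24 h. Stained with annexin V-FITC (HEPES–NaOH/NaCl/CaCl2 buffer pH 7.4, 10 min), then 2 μg/mL PI; flow cytometry. Late apoptotic (annexin V+/PI+) percentage; octuplicate, mean ± SD, Tukey HSD.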

[4] = biological target: Peroxiredoxin-1 (Homo sapiens) (UniProt Q06830); assay: Inhibition of recombinant Prx1 (unknown origin) assessed as reduction in peroxidase activity at 50 uM incubated for 30 mins followed by H2O2 addition and measured after 20 mins by PEROXsay assay kit method relative to control; values are per cent of control; conditions: time 50.0 min
[5] = biological target: Peroxiredoxin-1 (Homo sapiens) (UniProt Q06830); assay: Retention of chaperone activity of oxidized Prx1 (unknown origin) assessed as decrease in heat-induced citrate synthase aggregation at 25 uM incubated for 20 mins by light scattering assay
BALL-1 [6] = assay: Induction of apoptosis in human BALL-1 cells at 5 uM pretreated with GSH for 1.5 hrs followed by compound addition and measured after 24 hrs by annexin-V-FITC and PI staining based flow cytometry analysis; assay type: functional, cell-based
Outline: as §1

BALL-1 [7] = assay: Induction of apoptosis in human BALL-1 cells at 5 uM pretreated with NAC for 1.5 hrs followed by compound addition and measured after 24 hrs by annexin-V-FITC and PI staining based flow cytometry analysis; assay type: functional, cell-based
Outline: as §1

BALL-1 [8] = assay: Induction of ROS production in human BALL-1 cells incubated for 30 mins by DCFH-DA staining based flow cytometry analysis; assay type: functional, cell-based; conditions: dose 1-10 µM
Outline: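 Cells (2×10⁵) loaded with 10 μM DCFH-DA for 10 min, then exposed to 1, 5 or 10 μM compound, DMSO vehicle, or 50 μM H2O2 for 30 min. Pellets resuspended in PBS; DCF fluorescence by flow cytometry (ex 488/em 530 nm). Fluorescence normalized to control; mean of two independent measurements, error as range.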

Sequence of Peroxiredoxin-1 (Homo sapiens) (Q06830 whole entry, looked up): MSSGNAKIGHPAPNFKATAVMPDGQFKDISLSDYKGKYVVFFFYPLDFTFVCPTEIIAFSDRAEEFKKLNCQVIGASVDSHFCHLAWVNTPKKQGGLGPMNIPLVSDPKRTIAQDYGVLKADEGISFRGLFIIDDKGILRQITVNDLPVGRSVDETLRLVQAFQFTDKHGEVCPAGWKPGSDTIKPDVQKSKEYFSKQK

Activity [1]	residual activity [4] [%]	Activity [5]	Structure (SMILES)	IC50 (BALL-1 [2]) [nM]	Activity (BALL-1 [3])	Activity (BALL-1 [6])	Activity (BALL-1 [7])	Activity (BALL-1 [8])
Active	–	–	CC1(O)NC(=O)[C@@]2(C(=O)CCCCCCCCCCCNC(=O)CCCC[C@@H]3SC[C@@H]4NC(=O)N[C@@H]43)O[C@@H]12 (stereo partly specified)	–	–	–	–	–
–	56	Active	CCCCCCCCCCCC(=O)[C@]12O[C@H]1C(C)(O)NC2=O (stereo partly specified)	4410	inactive	inactive	inactive	Dose-Dependent Effect
–	33	Active	[O-][n+]1c(CBr)c(CBr)[n+]([O-])c2ccccc21	1050	–	–	–	–
